High-throughput results: PubChem, several laboratories
CRFBP-R2 block: antagonists of CRF-binding protein/CRF-R2 receptor complex | HEK293 CRF-R2/CRF-BP, CRF-induced calcium fluorescence | inhibition, % at 11.8 µM | 350,000 compounds, 0.59% hits | AID 588475;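 active means inhibition of the ligand-induced calcium signal above about 50% at the single tested concentration, limit read from the data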
CRFBP-R2 agonist: agonists of human CRF-binding protein/CRF-R2 receptor complex | HEK293 CRF-R2/CRF-BP, calcium dye fluorescence (FLIPR); percent of saturating CRF peptide response | activation, % at 13.2 µM | 350,000 compounds, 0.46% hits | AID 588473;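 active means activation of at least 50%, plus an integration ratio under a set limit after plate pattern correction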
ANO1 activ: mouse TMEM16A channel activation, primary screen; B-score at 10 µM; Q8BHY3; HEK293 TMEM16A/YFP-H148Q/I152L, iodide quench fluorescence; active compounds read low; 340,000 compounds, 0.3% hits;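 active means fluorescence-ratio B-score plate-corrected deviation score at least 3 library SD below zero, with starting fluorescence score within 5 deviations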;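 further: channel opened by trigger with iodide after compound preincubation; score built on the fluorescence ratio of max minus min over baseline; more negative score means more quench and so TMEM16A activation or potentiation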
TAAR1 antagonist: antagonists of human TAAR1 | inhibition, % at 3 µM | 360,000 compounds, 1.5% hits | CHO RD-HGA16 TAAR1, Fluo-8 calcium fluorescence, antagonist | Q96RJ0;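 active means inhibition above a per-plate cutoff, the mean inhibition of test compounds on that plate plus 3 SD, cut at about 49% in these data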
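Test system – hTAAR1-expressing CHO RD-HGA16 cells, Gα16-coupled · Also added – β-PEA at EC80 concentration, post-compound challenge · Compound – 3 µM, single point · Incubation – dye loading 75 min at 37 °C, then 30 min room temperature · Measured by – Fluo-8 intracellular calcium dye fluorescence, real-time kinetic reads · Benchmarks – vehicle and agonist controls · Replicates – singlicate, one well per test compound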
TAAR1 ag: human TAAR1 agonism; activation, % at 3 µM; 360,000 compounds, 0.99% hits; CHO RD-HGA16 TAAR1, Fluo-8 calcium fluorescence; vehicle wells 0%, saturating PEA agonist 100%; Q96RJ0;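 active means activation above the mean activation of all test compounds in the run plus 3 SD, cut at about 38% in these data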
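Repeats: no replicates (n 1) | Material: CHO-derived RD-HGA16 cells with stable Gα16 and human TAAR1 | Technique: Kinetic Fluo-8 calcium fluorescence | Schedule: 17-24 h seeding, 75 min 37 °C dye, 30 min RT | Evaluation: % activation from peak over basal fluorescence ratio, DMSO-to-PEA scaled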
ANO1 block: mouse TMEM16A channel inhibition, primary screen; 310,000 compounds, 1.2% hits; AID 588511; normalized B-score (activity score, 25-100; higher = stronger inhibition) at 10 µM; HEK293 TMEM16A/YFP iodide influx fluorescence, ionomycin;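 active means ratio plate-corrected score three or more library SD toward inhibition, starting fluorescence score within five deviations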;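 further: score derived from kinetic fluorescence span divided by baseline fluorescence per well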
Of the large screens only hits and unclear results are named; the others gave an inactive call; ! = a repeat was not active. Hits are enriched below; roughly 3.9% of the tested compounds scored in any of these assays.

O=C(CSc1nc2ncc(Cl)cc2[nH]1)Nc1ccccc1-c1ccccc1	ANO1 block 100
Cc1cccc(CCNC(=O)CCc2nnc(CCc3ccccc3)o2)n1	none
Cc1ccc(S(=O)(=O)n2cnc3cc([N+](=O)[O-])ccc32)cc1C	none
CCOc1ccc(S(=O)(=O)N2CN(c3cccc(C(C)=O)c3)c3nc4ccccc4nc32)cc1	CRFBP-R2 block 52 (no result: ANO1 block)
O=C(NC1CCCCC1)C(c1ccco1)N(C(=O)C(F)(F)F)C1CC1 (configuration not stated)	ANO1 activ -5.9
O=C(COc1ccc(Cl)cc1Cl)NC(=S)Nc1ccc(CN2CCOCC2)cc1	none
CCN(CC)c1ccc(/C=C2\C(=O)N(c3nnc(C)c(=O)[nH]3)N=C2C)cc1	ANO1 activ -5.7
O=C(NCCC1CCCCN1S(=O)(=O)c1ccc(Cl)cc1)C(=O)NCCN1CCOCC1 (configuration not stated)	none
CC(=O)SCC(Cc1ccccc1)C(=O)NCC(=O)OCc1ccccc1 (configuration not stated)	none (no result: CRFBP-R2 block, CRFBP-R2 agonist, ANO1 activ, TAAR1 antagonist, TAAR1 ag)
CSc1ccc(CN(C)C(=O)c2cc(=O)[nH]c3ccccc23)cc1	none
O=C(CN1C(=O)c2cccc3cccc1c23)NC1CCCC1	none
COc1cc(-c2cnc3c(NC=O)cc(-c4cccc(C(=O)NCCN(C)C)c4)cn23)cc(OC)c1OC	none (no result: CRFBP-R2 block, CRFBP-R2 agonist, ANO1 activ, ANO1 block)
Cc1ccc(CNc2ccc3c(c2)ncn3C(C)C)cc1	CRFBP-R2 agonist 61.4, ANO1 activ -13.4
O=c1[nH]cnc2scc(-c3ccc(-c4ccccc4)cc3)c12	TAAR1 antagonist 50
CCN1CCCC1Cn1cnc2c([nH]c3cccc(Cl)c32)c1=O (configuration not stated)	ANO1 activ -10
N/C(=N\OC(=O)c1ccc2c(c1)OCO2)c1cccc(Br)c1	none
CC1(C(=O)NS(=O)(=O)c2cccs2)CCN1C(=O)C1(c2ccc(Cl)cc2)CCC1 (configuration not stated)	none (no result: CRFBP-R2 block, CRFBP-R2 agonist, ANO1 activ, ANO1 block)
COc1ccc(NC(=O)CCCC(=O)OCC(=O)c2cccc(OC)c2)cc1	none
CCCc1ccc(OCc2ccc(C(=O)N3CCSCC3)o2)cc1	ANO1 block 25
CCOc1ccc(-n2c(SCC(=O)N3CCC(C(=O)O)CC3)nc3ccccc3c2=O)cc1	none
O=C(NCCN1CCCCC1)Nc1cccc(F)c1	none
COC(=O)C(F)(F)Sc1c(C)[nH]c2ccccc12	CRFBP-R2 block 51.8
Cn1nc(C(C)(C)C)cc1N1C(=O)CCC1(C)C(=O)NC1CCCC1 (configuration not stated)	none (no result: CRFBP-R2 block, CRFBP-R2 agonist, ANO1 activ, ANO1 block)
CN1CCN(c2ccc(CNC(=O)C3(C)Cc4c(-c5ccccc5)ccnc4O3)cc2)CC1 (configuration not stated)	none (no result: CRFBP-R2 block, CRFBP-R2 agonist, ANO1 activ, ANO1 block)
CCOC(=O)c1n[nH]c(=O)c2ccccc12	none
CSc1ncccc1C(=O)OC(C)C(=O)Nc1cccc(S(=O)(=O)N2CCOCC2)c1 (configuration not stated)	none (no result: ANO1 block)
COc1ccccc1C(C)NC(=O)c1ccc(NC(=O)CC2SC(N3CCCC3)=NC2=O)cc1 (configuration not stated)	none (no result: ANO1 block)
Cc1cccc(NC(=O)c2ccc(N3C(=O)C4C5C=CC(C6CC56)C4C3=O)cc2)c1 (configuration not stated)	TAAR1 antagonist 68
CC(=O)c1c(C)c2c(n1CCN(C)C)CCCC2	CRFBP-R2 agonist 62
CCN(CC)S(=O)(=O)c1ccc(C(=O)Nc2ccc(OCC(=O)N3CCOCC3)cc2)cc1	ANO1 activ -12
CCc1ccc2oc(-c3ccc(OC)cc3)cc(=Nc3c(C)n(C)n(-c4ccccc4)c3=O)c2c1	ANO1 block 100
N#CC(C(=O)NCCc1ccccc1)c1nc2ccccc2nc1N1CCCCC1 (configuration not stated)	ANO1 block 100
Cc1ccc(C(=O)NCC(=O)N2CCc3ccccc3C2)cc1C	none
O=c1cc(CN2CCc3ccccc32)nc2sccn12	none
CCn1c(N)c(C(=O)NC)sc1=S	ANO1 block 100
O=C(NNc1ccccc1[N+](=O)[O-])Nc1ccccc1	none (no result: TAAR1 antagonist, TAAR1 ag)
O=C(/C(N=Nc1cccc([N+](=O)[O-])c1)=C(/O)c1ccc(Br)cc1)C(F)(F)F	ANO1 block 100 (no result: CRFBP-R2 block, CRFBP-R2 agonist, ANO1 activ, TAAR1 antagonist, TAAR1 ag)
COc1cc(CCC(=O)Nc2ccc(C)c(S(=O)(=O)N3CCCCCC3)c2)cc(OC)c1OC	TAAR1 antagonist 50 (no result: ANO1 block)
CC(=NNc1nc2ccccc2s1)c1ccncn1	TAAR1 antagonist 64 (no result: ANO1 block)
CC(C#N)(NC(=O)CN1CCN(S(=O)(=O)c2ccc(Br)cc2Cl)CC1)C1CC1 (configuration not stated)	none (no result: ANO1 block)
COc1cc(C(=O)NCCN2CCN(C(=O)c3cc(OC)c(OC)c(OC)c3)CC2)cc(OC)c1OC	none
CN1CCC2(CC1)Nc1nc(SCc3ccc(Cl)cc3)nn1C1=C2CN(C)CC1	CRFBP-R2 block 86.0
O=C(NNc1ccccc1[N+](=O)[O-])Nc1ccc(F)cc1	TAAR1 ag 42
CC(NC(=O)CSc1nnc(CC(=O)Nc2ccc(Cl)c(Cl)c2)n1C)c1ccccc1 (configuration not stated)	TAAR1 ag 42.1
CCC(=O)c1ccc(OCC(=O)Nc2cccc(S(=O)(=O)N(C)c3ccccc3)c2)cc1	TAAR1 antagonist 76.4 (no result: ANO1 block)
Cc1cccc(-n2c(C)cc(/C=C3\C(=N)N4N=C(CC(C)C)SC4=NC3=O)c2C)c1	CRFBP-R2 agonist 71
CS(=O)(=O)c1ccc(C(=O)OCc2nnc(-c3ccccc3)o2)cc1[N+](=O)[O-]	ANO1 activ -46 (no result: ANO1 block)
Cc1ccc2c(CC(=O)NCc3ccc4c(c3)OCO4)coc2c1	none
C=CCSC1=N/C(=C\c2cc(OCC)c(OC(C)=O)c([N+](=O)[O-])c2)C(=O)S1	CRFBP-R2 block 53.4
Cc1cc(C)cc(NC(=S)N(Cc2ccc(Br)cc2)Cc2ccc(C(=O)O)cc2)c1	ANO1 block 25
CCN1/C(=C2\SC(=S)N(Cc3ccccc3)C2=O)Sc2ccccc21	CRFBP-R2 agonist 51
COc1ccc(-c2coc3cc(OC(C)=O)ccc3c2=S)cc1	none (no result: ANO1 block)
COc1cc(CNCCc2ccccc2)ccc1OCC(N)=O	none
CCc1ccc(CC2S/C(=C(\C#N)C(C)=O)NC2=O)cc1 (configuration not stated)	ANO1 block 100
COc1cc2nc(N(CCCN(C)C)C(=O)c3ccc(S(=O)(=O)N(C)C4CCCCC4)cc3)sc2cc1OC	none
O=[N+]([O-])c1cccc(C=NNc2ccc3ccccc3n2)c1O	CRFBP-R2 block 78 (no result: ANO1 block)
CCOC(=O)Cc1c(C)nc2c(-c3ccc(Cl)cc3)c(C)nn2c1C	ANO1 activ -4.8
O=C(Nc1cccc(O)c1)c1ccc(NC(=O)c2cccs2)cc1	CRFBP-R2 block 68.0, TAAR1 antagonist 52.3
Brc1ccc(NCc2cccc3ccccc23)nc1	none
COc1ccc(NC(=O)COC(=O)c2c3c(nc4ccccc24)CCCC3)cc1Cl	TAAR1 antagonist 67.2
